Measured values: paper PMC11865470 (Communications Biology, 2025)
Where a chain is given by its changes, count along the chain named. Where two headings read alike, the source gives them in different places.

Tests used:
[1] = target: T1, mouse Otop1 (mOtop1) channels (Mus musculus, UniProt Q80VM9); assay type: cell-based; conditions: read-out: IC50, inhibition of mOtop1 currents, n = 5-6
T1 sequence (Q80VM9 1-600): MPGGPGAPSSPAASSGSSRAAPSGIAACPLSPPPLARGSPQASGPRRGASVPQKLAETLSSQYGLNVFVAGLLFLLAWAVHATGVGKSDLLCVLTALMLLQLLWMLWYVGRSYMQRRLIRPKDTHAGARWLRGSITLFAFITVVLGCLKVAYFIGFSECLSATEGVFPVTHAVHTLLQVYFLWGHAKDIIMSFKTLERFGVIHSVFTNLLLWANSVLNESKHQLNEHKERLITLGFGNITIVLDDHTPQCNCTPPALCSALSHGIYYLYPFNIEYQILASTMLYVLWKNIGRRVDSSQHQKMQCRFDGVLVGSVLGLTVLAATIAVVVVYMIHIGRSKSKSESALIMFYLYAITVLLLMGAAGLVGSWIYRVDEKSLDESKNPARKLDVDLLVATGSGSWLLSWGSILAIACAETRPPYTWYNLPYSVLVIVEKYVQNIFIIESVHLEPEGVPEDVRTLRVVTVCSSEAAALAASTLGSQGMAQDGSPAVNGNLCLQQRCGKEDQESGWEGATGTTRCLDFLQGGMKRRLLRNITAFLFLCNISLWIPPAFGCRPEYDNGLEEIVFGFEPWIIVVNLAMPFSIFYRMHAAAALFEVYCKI

[2] = target: T2, mOtop1/R554A (Mus musculus, UniProt Q80VM9, R554A); test: patch-clamp, mOtop1 mutant; assay type: cell-based; conditions: 1 mM Zn2+
T2 sequence (Q80VM9 1-600 R554A): T1 sequence (Q80VM9 1-600) with R554A

[3] = system: Otop1 channel; conditions: cited from earlier work
[4] = target: T3, mOtop1 channels co-expressed in HEK293 cells (Mus musculus, UniProt Q80VM9); test: live cell intracellular pH imaging; assay type: cell-based; conditions: pH 5.0; mOtop1 transfected cells
T3 sequence (Q80VM9 1-600): T1 sequence (Q80VM9 1-600)
Summary of the method: (§1)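 HEK293 cells were electroporated (180 V, 25 ms) with pHmScarlet-mTurquise2, with or without mOtop1, and imaged 24 h later. Cells sat in pH 7.4 solution (mM: 140 KCl, 10 NaCl, 1 MgCl2, 20 HEPES), then were shifted to pH 8.5 (Tris), 6.0 (MES) or 5.0 (HomoPIPES). Test compound was 10 μM in the stimulus solution, with acetic acid pH 5.0 as positive control. FpHmScarlet/FmTurquise2 ratio read every 2 s.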

[5] = system: HEK293 cells expressing merely pHmScarlet-mTurquise2; test: live cell intracellular pH imaging; assay type: cell-based; conditions: pH 5.0; nontransfected cells
Summary of the method: as §1

[6] = system: mOtop1 channel; conditions: read-out: EC50, activating Otop1 currents; neutral and acidic conditions; cited from earlier work

[Zn+2] [Zn^2+]
IC50 ([1]; currents activated by pH 5.5 alone): 72 ± 9 µM
IC50 ([1]; currents activated by pH 5.5 with 10 μM MFaN): 58 ± 13 µM
effect on mOtop1/R554A currents [2]: significantly inhibited

Nc1c(S(=O)(=O)O)cc(Nc2ccc(Nc3nc(Cl)nc(Nc4ccccc4S(=O)(=O)O)n3)c(S(=O)(=O)O)c2)c2c1C(=O)c1ccccc1C2=O [Cibacron Blue 3G-A]
action on Otop1 [3]: moderate antagonist

CC(=O)O [acetic acid, reference compound]
pHi change, positive control [4]: triggered dramatical pHi dropdown
pHi change, positive control [5]: triggered dramatical pHi dropdown

Cc1ccc(C(C)C)cc1O [carvacrol]
EC50 [6]: ~700 µM
